Experimental data reported in ChEMBL document CHEMBL4316648, “Ipomeolides A and B, Resin Glycosides from Ipomoea pes-caprae and Combination Therapy of Ipomeolide A with Doxorubicin” (J Nat Prod, 2019).
Activity calls are given as the source filed them. The rule behind the calls is not given here.

Columns and labels:
A549 = assay: Cytotoxicity in human A549 cells assessed as reduction in cell viability incubated for 48 hrs by MTT assay; format: functional, cell-based
Method in brief: (§1)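 Human tumour lines grown in DMEM with 10% fetal calf serum, 37 °C, 5% CO2, passaged at 60–70% confluency. About 5000 cells/well seeded in triplicate and grown 24 h. Medium then replaced with medium containing compound at various concentrations. After 48 h, MTT (5 mg/mL) added for 4 h. DMSO-soluble formazan read at 590 nm. Doxorubicin served as positive control.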

MDA-MB-231 = assay: Cytotoxicity in human MDA-MB-231 cells assessed as reduction in cell viability incubated for 48 hrs by MTT assay; format: functional, cell-based; method in brief: as §1
MCF7 = assay: Cytotoxicity in human MCF7 cells assessed as reduction in cell viability incubated for 48 hrs by MTT assay; format: functional, cell-based; method in brief: as §1
HL-60 = assay: Cytotoxicity in human HL60 cells assessed as reduction in cell viability incubated for 48 hrs by MTT assay; format: functional, cell-based; method in brief: as §1
K562 [1] = assay: Cytotoxicity in human K562 cells assessed as induction of cell death at 1 uM incubated for 72 hrs by MTT assay; format: functional
Method in brief: (§2)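 K562 cells were grown in DMEM with 10% fetal calf serum at 37 °C in 5% CO2. About 5000 cells per well were seeded and grown 24 h. Medium was then replaced with medium holding various compound concentrations for 72 h. Viability was measured by MTT (4 h), reading formazan in DMSO at 590 nm. Survival was compared with untreated control, in triplicate.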

K562 [2] = assay: Induction of apoptotic cell death in human K562 cells at 1 uM incubated for 72 hrs by Annexin V/propidium iodide staining based assay; format: functional
Method in brief: (§3)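 K562 cells treated for 72 h with doxorubicin, the test agent, or the two combined. They were then stained with labelled annexin V and propidium iodide to show surface phosphatidylserine, and imaged by fluorescence microscopy.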

K562 [3] = assay: Cytotoxicity in human K562 cells assessed as reduction in cell viability incubated for 72 hrs by MTT assay; format: functional; settings: K562, 72 h, read-out: LD50 (the source's name); method in brief: as §2
K562 [4] = assay: Potentiation of doxorubicin-induced cytotoxicity in human K562 cells assessed as induction of cell death at 3 to 10 uM in presence of 1 uM doxorubicin incubated for 72 hrs by MTT assay; format: functional, cell-based
Method in brief: (§4)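 K562 leukaemia cells seeded at equal numbers per well and exposed for 72 h to doxorubicin (1 or 2 μM), the test agent at varying concentrations, or both. Surviving cells counted relative to untreated control. Significance was taken as P < 0.05.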

K562 [5] = assay: Cytotoxicity in human K562 cells assessed as reduction in cell viability incubated for 48 hrs by MTT assay; format: functional, cell-based; settings: K562, 48 h; method in brief: as §1
K562 [6] = assay: Potentiation of doxorubicin-induced apoptotic cell death in human K562 cells at 4 uM in presence of 1 uM doxorubicin incubated for 72 hrs by Annexin V/propidium iodide staining based assay; format: functional; method in brief: as §3
K562 [7] = assay: Potentiation of doxorubicin-induced cytotoxicity in human K562 cells assessed as induction of cell death in presence of doxorubicin incubated for 72 hrs by MTT assay; format: functional, cell-based; settings: K562, 72 h; method in brief: as §4
[8] = Toxicity in human K562 cells assessed as reduction in cell viability incubated for 72 hrs by MTT assay; format: cell-based; settings: read-out: LD50; method in brief: as §2
K562 [9] = assay: Potentiation of doxorubicin-induced cytotoxicity in human K562 cells assessed as induction of cell death at 1 to 10 uM in presence of 2 uM doxorubicin incubated for 72 hrs by MTT assay; format: functional, cell-based; method in brief: as §4
K562 [10] = assay: Toxicity in human K562 cells assessed as reduction in cell viability up to 10 uM incubated for 72 hrs by MTT assay; format: cell-based; settings: k562, 72 h; method in brief: as §4
K562 [11] = assay: Potentiation of doxorubicin-induced cytotoxicity in human K562 cells assessed as induction of cell death at 4 uM in presence of 1 uM doxorubicin incubated for 72 hrs by MTT assay; format: functional
Method in brief: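 K562 cells were grown in DMEM with 10% FCS at 37 °C in 5% CO2 and seeded at about 5000 cells per well for 24 h. They were cotreated for 72 h with 1 or 2 μM doxorubicin plus varying test compound up to 10 μM. Survival was read by MTT at 590 nm against untreated control, in triplicate. Significance was set at P < 0.05.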

K562 [12] = assay: Potentiation of doxorubicin-induced cytotoxicity in human K562 cells assessed as induction of cell death in presence of 1 uM doxorubicin incubated for 72 hrs by MTT assay; format: functional; settings: K562, 72 h, read-out: MEC; method in brief: as §4
K562 [13] = assay: Toxicity in human K562 cells assessed as induction of apoptotic cell death at 4 uM incubated for 72 hrs by Annexin V/propidium iodide staining based assay; settings: k562, 72 h; method in brief: as §3

| Structure (SMILES) | Activity (A549) | Activity (MDA-MB-231) | Activity (MCF7) | Activity (HL-60) | Activity (K562 [1]) | Activity (K562 [2]) | CC50 (K562 [3]) | Activity (K562 [4]) | IC50 (K562 [5]) | Activity (K562 [6]) | IC50 (K562 [7]) | CC50 at 72 h [8] | Activity (K562 [9]) | Activity (K562 [10]) | Activity (K562 [11]) | minimal effective concentration (K562 [12]) | Activity (K562 [13]) |
| --- | --- | --- | --- | --- | --- | --- | --- | --- | --- | --- | --- | --- | --- | --- | --- | --- | --- |
| CCCCCCCCCCCC(=O)O[C@H]1[C@H](O[C@@H]2[C@@H](O[C@@H]3O[C@@H](C)[C@H](OC(=O)[C@@H](C)CC)[C@@H](O)[C@H]3OC(=O)/C=C/c3ccccc3)[C@H]3OC(=O)CCCCCCCCC[C@@H](CCCCC)O[C@@H]4O[C@H](C)[C@@H]5OC(C)(C)O[C@@H]5[C@H]4O[C@@H]3O[C@H]2C)O[C@@H](C)[C@H](O[C@@H]2O[C@@H](C)[C@H](O)[C@H]3OC(C)(C)O[C@@H]23)[C@H]1O | inactive | inactive | inactive | inactive |  |  |  |  |  |  |  |  |  |  |  |  |  |
| CCCCCCCCCCCC(=O)O[C@H]1[C@H](O[C@@H]2[C@@H](O[C@@H]3O[C@@H](C)[C@H](OC(=O)[C@@H](C)CC)[C@H]4OC(C)(C)O[C@@H]34)[C@H]3OC(=O)CCCCCCCCC[C@@H](CCCCC)O[C@@H]4O[C@H](C)[C@@H]5OC(C)(C)O[C@@H]5[C@H]4O[C@@H]3O[C@H]2C)O[C@@H](C)[C@H](O[C@@H]2O[C@@H](C)[C@H](O)[C@H]3OC(C)(C)O[C@@H]23)[C@H]1O | inactive | inactive | inactive | inactive |  |  |  |  |  |  |  |  |  |  |  |  |  |
| COc1cccc2c1C(=O)c1c(O)c3c(c(O)c1C2=O)C[C@@](O)(C(=O)CO)C[C@@H]3O[C@H]1C[C@H](N)[C@H](O)[C@H](C)O1 [DOXORUBICIN] |  |  |  |  | 11% | inactive | 2 µM |  |  |  |  |  |  |  |  |  |  |
| CCCCCCCCCCCC(=O)O[C@H]1[C@H](O[C@@H]2[C@@H](O[C@@H]3O[C@@H](C)[C@H](OC(=O)[C@@H](C)CC)[C@@H](O)[C@H]3O)[C@H]3OC(=O)CCCCCCCCC[C@@H](CCCCC)O[C@@H]4O[C@H](C)[C@H](O)[C@H](O)[C@H]4O[C@@H]3O[C@H]2C)O[C@@H](C)[C@H](O[C@@H]2O[C@@H](C)[C@H](O)[C@@H](O)[C@H]2O)[C@H]1O | inactive | inactive | inactive | inactive |  |  |  | Active | 18.3 µM | Active | 8.5 µM | 20 µM | Active | Non-Toxic | 47% | 4 µM | Non-Toxic |
